From PubChem
In the library only some 1.4% were active in any assay of this set; here they are far more common.
thrombin 1536: human alpha-thrombin inhibitors, primary screen, counter-screen for coagulation protease inhibitor project, biochemical, 1536-well, fluorogenic AMC substrate; inhibition, % at 5 µM; Prothrombin (Homo sapiens), P00734; actives 0.26% (n = 220,000); Boc-VPR-AMC fluorogenic substrate cleavage;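 active = inhibition at or above 40%; inactive = inhibition below 40%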
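Test system: human alpha-thrombin protein / Dosing: one concentration per compound, 5 µM, with 0.2% DMSO / Medium: pH 7.5 Tris-saline with Tween 20 / Benchmarks: no-compound enzyme wells and no-enzyme blanks / Read-out basis: percent inhibition of thrombin substrate cleavage / Timing: reaction at room temperature / Measured by: fluorescence, ex 355 nm, em 460 nm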
FXIa inh 1536: human FXIa protease inhibitors, primary screen, biochemical, 1536-well; Coagulation factor XI (Homo sapiens), P03951; purified FXIa, Boc-Glu-Ala-Arg-AMC fluorogenic substrate; inhibition, % at 5 µM; actives 0.14% (n = 220,000);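 active = inhibition of at least 40%; inactive = inhibition below 40%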;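 note: fluorescence of freed AMC excited at 355 nm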
FXIIa inh 1536: human FXIIa protease inhibitors, primary screen, biochemical, 1536-well; inhibition, % at 5 µM; Coagulation factor XII (Homo sapiens), P00748; actives 0.3% (n = 220,000); purified FXIIa, Boc-QGR-AMC fluorogenic substrate, 2 h; in the data active = inhibition above about 40%
Target sequence (P00748 20-372 limits assumed): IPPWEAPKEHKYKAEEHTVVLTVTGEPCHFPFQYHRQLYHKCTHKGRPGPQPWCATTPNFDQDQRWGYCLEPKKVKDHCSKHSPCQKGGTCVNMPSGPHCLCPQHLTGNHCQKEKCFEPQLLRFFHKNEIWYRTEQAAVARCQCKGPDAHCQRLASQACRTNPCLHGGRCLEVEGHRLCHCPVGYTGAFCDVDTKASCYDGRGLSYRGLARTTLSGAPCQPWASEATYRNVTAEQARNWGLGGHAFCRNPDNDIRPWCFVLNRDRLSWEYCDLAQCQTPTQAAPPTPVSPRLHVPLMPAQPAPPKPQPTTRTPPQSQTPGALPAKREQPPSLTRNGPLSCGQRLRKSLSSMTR
Target sequence (P00748 373-615 limits assumed): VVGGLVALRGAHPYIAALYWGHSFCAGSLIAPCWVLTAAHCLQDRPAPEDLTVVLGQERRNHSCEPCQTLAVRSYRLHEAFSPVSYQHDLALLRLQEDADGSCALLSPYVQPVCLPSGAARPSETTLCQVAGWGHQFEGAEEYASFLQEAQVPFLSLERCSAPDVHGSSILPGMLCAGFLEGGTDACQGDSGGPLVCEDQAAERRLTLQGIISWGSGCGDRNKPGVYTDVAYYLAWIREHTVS
KLK5 inh: human KLK5 protease inhibitors, primary screen, biochemical, 1536-well; recombinant hK5, fluorogenic AMC substrate cleavage; Kallikrein-5 (Homo sapiens), Q9Y337; inhibition, % at 5 µM; actives 0.59% (n = 210,000);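 active = inhibition of 40% or more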
Calpain2 inh: inhibitors of pig calpain II, primary screen, biochemical, fluorogenic peptide substrate, 1536-well. purified calpain II, 30 min. inhibition, % at 16 µM. actives 0.37% (n = 220,000). AID 1236, 2008;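 active = inhibition above about 50%, limit read from the data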
Furin inhibitor: human furin inhibitors, primary screen, biochemical, fluorescence intensity; P09958; purified furin, fluorogenic substrate cleavage; inhibition, % at 20 µM or 30 µM; actives 0.061% (n = 220,000); in the data active = inhibition above about 25%
Numbers stand for hits; 0 = inactive; - = no result shown.

SMILES	thrombin 1536	FXIa inh 1536	FXIIa inh 1536	KLK5 inh	Calpain2 inh	Furin inhibitor
CCc1ccc(N(C(C)=O)c2nc(CCl)cs2)cc1	0	0	0	88	0	0
O=C(Cn1nc(C(F)F)cc1C(F)F)NNC(=S)Nc1ccc(F)cc1	50	0	0	0	0	0
CSCCC(NS(=O)(=O)c1ccc(C)cc1)C(=O)NC1CCCCC1 (stereo not given)	0	0	0	0	0	0
O=C(NCCNC(=O)c1cc(OCC(F)(F)F)ccc1OCC(F)(F)F)Nc1ccc(Cl)cc1	0	0	0	0	0	0
COc1ccc(S(=O)(=O)N2CCCCC2)cc1NC(=O)CN(C)C1CCCCC1	-	0	49	0	53	0
N/C(=N\OC(=O)c1ccc(Cl)c([N+](=O)[O-])c1)c1ccccn1	0	0	97.9	0	0	0
N#Cc1c2n(c3c(=O)n(Cc4ccccc4)cnc13)CCCC2	0	0	44	0	0	0
N/C(=N\c1nc2ccccc2o1)NC(=O)c1ccccc1NC(=O)c1ccccc1	52.1	0	0	0	0	0
Cc1cccc(C)c1NC(=O)CSC(=O)c1sc2ccccc2c1Cl	0	0	0	0	0	0
Brc1cccc(/C=N/Nc2nn[nH]n2)c1	0	102	43	0	0	0
O=C(Oc1ccc(=O)n(-c2ccccc2)n1)c1ccc(F)cc1	0	0	0	0	0	0
COc1cccc(C(=O)NC2CCN(C(=O)N3c4ccccc4Sc4ccccc43)CC2)c1	0	0	0	0	0	0
COc1cc(CNC(=O)c2ccc(Cn3nc(C)c(Cl)c3C)o2)cc(OC)c1	0	0	0	0	0	0
COc1ccc(/C=C/C(=O)OCCCN(C)C)cc1	0	0	0	0	0	0
O=C(NCC1CCCO1)C1CCN(C2CCN(C3CCCCCC3)CC2)CC1 (stereo not given)	0	0	0	0	0	0
COc1ccc(NC(=O)c2noc(C(C)C)c2[N+](=O)[O-])cc1	0	0	0	-	53.1	0
Cc1ccc(Cn2nc(C)c(NC(=O)c3nn(C)cc3Cl)c2C)cc1	0	0	0	0	0	25.4
Oc1cccc(C(O)CNCc2ccc(OCc3ccc(Cl)cc3Cl)cc2)c1 (stereo not given)	0	0	0	0	0	0
COc1ccc(C(=O)NCC(=O)OCC(=O)Nc2ccc(C)c(S(=O)(=O)N(C)C)c2)cc1OC	0	0	0	0	0	0
COc1cc(/C=N/NC(=O)c2ccc(CN3C(=O)c4cccc5cccc3c45)cc2)cc(OC)c1O	0	50	0	0	0	0
CC(C)CC(=O)CC1(O)C(=O)Nc2ccccc21 (stereo not given)	-	0	0	0	0	0
CCCOc1cccc(C(=O)N(Cc2ccco2)C2CCS(=O)(=O)C2)c1 (stereo not given)	57.4	0	0	0	0	0
C/C=C(\C)C(=O)OC1c2c(ccc3ccc(=O)oc23)OC(C)(C)C1OC(C)=O (stereo not given)	0	45	0	0	0	0
Cn1c(SCC(N)=O)nnc1-c1ccccc1	0	0	0	0	0	0
N#Cc1c(NC(=O)c2cccc(S(=O)(=O)Nc3ccc(C(=O)O)cc3)c2)sc2c1CCCC2	0	0	0	0	52	0
SMILES	thrombin 1536	FXIa inh 1536	FXIIa inh 1536	KLK5 inh	Calpain2 inh	Furin inhibitor
COc1ccc(Oc2ccccc2/C=N/O)cc1	0	0	0	117	0	0
Cc1ccc(C(=O)ONc2ccc(N=O)cc2)cc1	0	0	44.3	0	0	0
Nc1nc2ccccc2n1C(=O)c1ccccc1	0	0	0	0	0	0
CSc1nc(SCC(=O)O)c2c3c(sc2n1)COC(C)(C)C3	0	0	52	0	0	0
CCc1c(C)nc(SCC(=O)N2CCCCC2CC)[nH]c1=O (stereo not given)	0	0	0	0	0	0
CCOc1ccc(NC(=O)Nc2cc(OCC(F)(F)F)cc(OCC(F)(F)F)c2)cc1	0	0	0	0	0	0
CC1CN(C(=O)COC(=O)c2ccc(N(C)C)cc2)CC(C)O1 (stereo not given)	0	0	0	0	0	0
COc1ccc(OC)c(NC(=O)CC2C(=O)NCCN2C(=O)Nc2cccc(Cl)c2)c1 (stereo not given)	0	0	45	0	0	0
COCCSc1nnc(NC(=O)C2CC(=O)N(c3ccc(OC)cc3)C2)s1 (stereo not given)	0	0	0	0	0	0
CCCn1[nH]cc(SC)c(=O)c1=O	0	0	0	122	0	0
COc1cccc(C2=CC(c3ccccc3)n3nnnc3N2)c1 (stereo not given)	0	0	0	0	63	0
CSC1=N/C(=C\c2ccc(C)o2)C(=O)S1	104	0	0	102	0	0
Cc1cc(C)c(C(=O)COC(=O)CCNS(=O)(=O)c2c(Cl)cccc2Cl)cc1C	0	0	0	0	50.6	0
O=C1NC(=S)S/C1=C\c1ccc(SCc2ccccc2)o1	0	0	0	0	0	0
O=C(O)COCC(=O)Nc1cc(C(F)(F)F)cc(C(F)(F)F)c1	0	0	0	0	0	0
CC(=O)NC1C(Oc2ccc3c(C)cc(=O)oc3c2)OC(COC(C)=O)C(OC(C)=O)C1OC(C)=O (stereo not given)	0	0	0	0	0	0
Cn1c2ccccc2c(=O)c2c(=O)n(Cc3ccco3)c(-c3ccc(C(C)(C)C)cc3)nc21	0	0	0	0	0	0
C/C(=N\OC(=O)NC(C)C)c1sc(-c2ccc(Cl)cc2)nc1C	0	0	0	58	0	0
Cc1cccc(NC(=S)NCCc2ccc3c(c2)OCCO3)c1C	0	0	0	0	0	0
CCOc1ccc(C(CC(=O)O)NC(=O)C(Sc2ccccc2)c2ccccc2)cc1 (stereo not given)	0	0	0	0	0	0
COC(C[C@H](O)C[C@@H](O)[C@@H](C)OCc1ccccc1)OC	0	0	0	0	0	0
COc1ccc(CNc2nc3c(c(=O)n(Cc4ccc(Cl)cc4)c(=O)n3C)n2C)cc1	0	0	0	0	84	0
CN(C)C(CNC(=O)CSc1nnc(-c2ccco2)o1)c1ccccc1 (stereo not given)	0	0	0	74	0	0
CCOC(=O)C1CCN(C(=O)c2sccc2Cl)CC1	0	0	0	0	0	0
COc1ccc(CSc2nnnn2Cc2ccccc2)cc1OC	0	0	0	0	0	0
